Source: ChEMBL document CHEMBL1122160, “Structure--activity relationships of nogalamycin analogues” (1982)

Experiments:
[1] = test system: L1210; test: Micromolar concentration required to inhibit the growth of L1210 cells by 50% was determined; type: functional; details: Mus musculus, read-out: ID50 (the source's name)
[2] = test system: L1210; test: Micromolar concentration required to inhibit the growth of L1210 cells by 90% was determined; type: functional, Mus musculus
[3] = test system: Mus musculus; test: Tested for antitumor activity in vivo and the weight change in grams for the tumor in mouse was determined; type: functional
How it was run: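 Mice received 10^6 P-388 leukemia cells intraperitoneally on day 0, following the standard NCI protocol. Drug was injected daily on days 1-9, or only on days 1, 5 and 9 for certain analogues.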

[4] = test system: Mus musculus; test: […] percent increase in life span of mice injected intraperitoneally with P-388 leukemia after administration (50 mg/kg)/day; type: functional
How it was run: (§1)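 P-388 leukemia cells (10^6) implanted intraperitoneally in mice on day 0, following a standard National Cancer Institute protocol. Drug was given daily on days 1-9, or on days 1, 5 and 9 for some analogues. Dose level is as in each line.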

[5] = test system: Mus musculus; test: […] percent increase in life span of mice injected intraperitoneally with P-388 leukemia after administration (1.25 mg/kg)/day; type: functional; how it was run: as §1
[6] = test system: Mus musculus; test: […] percent increase in life span of mice injected intraperitoneally with P-388 leukemia after administration (8 mg/kg)/day; type: functional; how it was run: as §1
[7] = test system: Mus musculus; test: […] percent increase in life span of mice injected intraperitoneally with P-388 leukemia after administration (33 mg/kg)/day; type: functional; how it was run: as §1
[8] = test system: Mus musculus; test: […] percent increase in life span of mice injected intraperitoneally with P-388 leukemia after administration (12.5 mg/kg)/day; type: functional; how it was run: as §1
[9] = test system: Mus musculus; test: […] percent increase in life span of mice injected intraperitoneally with P-388 leukemia after administration (20 mg/kg)/day; type: functional; how it was run: as §1
[10] = test system: Mus musculus; test: […] percent increase in life span of mice injected intraperitoneally with P-388 leukemia after administration (5 mg/kg)/day; type: functional; how it was run: as §1
[11] = test system: Mus musculus; test: In vivo percent increase in life span of mice injected intraperitoneally with P-388 leukemia after administration (25 mg/kg)/day
[12] = test system: Mus musculus; test: […] percent increase in life span of mice injected intraperitoneally with P-388 leukemia after administration (10 mg/kg)/day; type: functional; how it was run: as §1
[13] = test system: Mus musculus; test: […] percent increase in life span of mice injected intraperitoneally with P-388 leukemia after administration (1 mg/kg)/day; type: functional; how it was run: as §1
[14] = test system: Mus musculus; test: […] percent increase in life span of mice injected intraperitoneally with P-388 leukemia after administration (100 mg/kg)/day; type: functional; how it was run: as §1
[15] = test system: Mus musculus; test: […] percent increase in life span of mice injected intraperitoneally with P-388 leukemia after administration (16 mg/kg)/day; type: functional; how it was run: as §1
[16] = test system: Mus musculus; test: […] percent increase in life span of mice injected intraperitoneally with P-388 leukemia after administration (400 mg/kg)/day; type: functional; how it was run: as §1
[17] = test system: Mus musculus; test: […] percent increase in life span of mice injected intraperitoneally with P-388 leukemia after administration (6.25 mg/kg)/day; type: functional; how it was run: as §1
[18] = test system: Mus musculus; test: […] percent increase in life span of mice injected intraperitoneally with P-388 leukemia after administration (40 mg/kg)/day; type: functional; how it was run: as §1

SMILES	IC50 [1]	ID90 [2]	Weight change [3]	other results
COC1CC(C)(O)Cc2cc3c(c(O)c21)C(=O)c1c(O)cc2c(c1C3=O)OC1OC2(C)C(O)C(N(C)C=O)C1O (stereo not given)	4.3 µM	>5 µM		
COC1C(C)OC(OC2CC(C)(O)Cc3cc4c(c(O)c32)C(=O)c2c(O)cc3c(c2C4=O)OC2OC3(C)C(OC(C)=O)C(N(C)C)C2OC(C)=O)C(OC)C1(C)OC (stereo not given)	0.076 µM	0.21 µM	-0.6 g	ILS [4]: 41%
CNC1C(O)C2Oc3c(cc(O)c4c3C(=O)c3cc5c(c(O)c3C4=O)C(OC)CC(C)(O)C5)C(C)(O2)C1O (stereo not given)	0.38 µM	0.11 µM	-1.3 g	ILS [5]: 73%
CSC1CC(C)(O)Cc2cc3c(c(O)c21)C(=O)c1c(O)cc2c(c1C3=O)OC1OC2(C)C(O)C(N(C)C)C1O (stereo not given)	0.13 µM	0.34 µM	-3.1 g	ILS [6]: 37%
CNC1C(O)C2Oc3c(cc(O)c4c3C(=O)c3cc5c(c(O)c3C4=O)C(OC3OC(C)C(OC)C(C)(OC)C3OC)CC(C)(O)C5)C(C)(O2)C1O (stereo not given)	0.88 µM	>1 µM	-0.6 g	ILS [7]: 24%
COC1CC(C)(O)Cc2cc3c(c(O)c21)C(=O)c1c(O)cc2c(c1C3=O)OC1OC2(C)C(O)C(N(C)C)C1O (stereo not given)	0.061 µM	0.13 µM	-0.4 g	ILS [8]: 197%
COC1C(C)OC(OC2CC(C)(O)Cc3cc4c(c(OC(C)=O)c32)C(=O)c2c(O)cc3c(c2C4=O)OC2OC3(C)C(OC(C)=O)C(N(C)C)C2OC(C)=O)C(OC)C1(C)OC (stereo not given)	0.017 µM	0.041 µM	-0.1 g	ILS [9]: 37%
COC1C(C)OC(OC2CC(C)(O)Cc3cc4c(c(O)c32)C(=O)c2c(O)cc3c(c2C4=O)OC2OC3(C)C(O)C(N(C)C)C2O)C(OC)C1(C)OC (stereo not given)	0.18 µM	0.27 µM	-0.2 g	ILS [10]: 93%
COC(=O)C1c2cc3c(c(O)c2C(OC2OC(C)C(OC)C(C)(OC)C2OC)CC1(C)O)C(=O)c1c(O)cc2c(c1C3=O)OC1OC2(C)C(O)C(N(C)C=O)C1O (stereo not given)	> 1 µM	>1 µM	-0.1 g	ILS [11]: 12%
C#CCOC1CC(C)(O)Cc2cc3c(c(O)c21)C(=O)c1c(O)cc2c(c1C3=O)OC1OC2(C)C(O)C(N(C)C)C1O (stereo not given)	0.15 µM	0.32 µM	-0.7 g	ILS [12]: 41%
COC(=O)[C@@H]1c2cc3c(c(O)c2[C@@H](O[C@@H]2O[C@@H](C)[C@H](OC)[C@@](C)(OC)[C@H]2OC)C[C@]1(C)O)C(=O)c1c(O)cc2c(c1C3=O)O[C@H]1O[C@@]2(C)[C@@H](O)[C@@H](N(C)C)[C@@H]1O	0.078 µM	0.18 µM	-0.5 g	ILS [13]: 49%
CN(C)C1C(O)C2Oc3c(cc(O)c4c3C(=O)c3cc5c(c(O)c3C4=O)CCC(C)(O)C5)C(C)(O2)C1O (stereo not given)	0.94 µM	1.76 µM	-1.2 g	ILS [14]: 21%
CNC1C(O)C2Oc3c(cc(O)c4c3C(=O)c3cc5c(c(O)c3C4=O)C(OC3OC(C)C(OC)C(C)(OC)C3OC)CC(C)(O)C5C(=O)OC)C(C)(O2)C1O (stereo not given)	0.36 µM	0.9 µM	-0.5 g	ILS [11]: 59%
CN(C)C1C(O)C2Oc3c(cc(O)c4c3C(=O)c3cc5c(c(O)c3C4=O)C(OCCBr)CC(C)(O)C5)C(C)(O2)C1O (stereo not given)	0.024 µM	0.071 µM	-1.3 g	ILS [15]: 60%
COC(=O)C1c2cc3c(c(O)c2CCC1(C)O)C(=O)c1c(O)cc2c(c1C3=O)OC1OC2(C)C(O)C(N(C)C)C1O (stereo not given)	0.58 µM	1.51 µM	-0.7 g	ILS [4]: 27%
CN(C)C1C(O)C2Oc3c(cc(O)c4c3C(=O)c3cc5c(c(O)c3C4=O)C(N=[N+]=[N-])CC(C)(O)C5)C(C)(O2)C1O (stereo not given)	0.83 µM	1.76 µM	-0.3 g	ILS [10]: 33%
COc1c2c(cc3c1C(OC)CC(C)(O)C3)C(=O)c1c3c(cc(O)c1C2=O)C1(C)OC(O3)C(O)C(N(C)C)C1O (stereo not given)	4.5 µM	9.7 µM	0.6 g	ILS [9]: 25%
CN(C)C1C(O)C2Oc3c(cc(O)c4c3C(=O)c3cc5c(c(O)c3C4=O)CCC(C)(O)C5C(=O)O)C(C)(O2)C1O (stereo not given)	5.6 µM	14.5 µM	0.2 g	ILS [16]: -4%
COC(=O)C1c2cc3c(c(O)c2C(OC2OC(C)C(OC)C(C)(OC)C2OC)CC1(C)O)C(=O)c1c(O)cc2c(c1C3=O)OC1OC2(C)C(OC(C)=O)C(N(C)C)C1OC(C)=O (stereo not given)	0.069 µM	0.185 µM	-0.3 g	ILS [17]: 3%
COCCNC1CC(C)(O)Cc2cc3c(c(O)c21)C(=O)c1c(O)cc2c(c1C3=O)OC1OC2(C)C(O)C(N(C)C)C1O (stereo not given)	1.04 µM	2.91 µM	0.2 g	ILS [18]: 40%
C=CCOC1CC(C)(O)Cc2cc3c(c(O)c21)C(=O)c1c(O)cc2c(c1C3=O)OC1OC2(C)C(O)C(N(C)C)C1O (stereo not given)	0.18 µM	0.53 µM	0.3 g	ILS [10]: 25%
COC1C(C)OC(OC2CC(C)(O)Cc3cc4c(c(O)c32)C(=O)c2c(O)cc3c(c2C4=O)OC2OC3(C)C(O)C(N(C)C=O)C2O)C(OC)C1(C)OC (stereo not given)	> 1 µM	>1 µM	0.1 g	ILS [4]: 0%
CN(C)C1C(O)C2Oc3c(cc(O)c4c3C(=O)c3cc5c(c(O)c3C4=O)C(N)CC(C)(O)C5)C(C)(O2)C1O (stereo not given)	0.97 µM	2 µM	0.2 g	ILS [18]: 47%
